Measured values taken from ChEMBL document CHEMBL1129498, “Azole endothelin antagonists. 2. Structure-activity studies” (J Med Chem, 1996).

How the values were obtained:
Endothelin-1 receptor = target: T1, Endothelin-1 receptor (Rattus norvegicus, UniProt P26684); test: Inhibitory activity was evaluated against ET- A Binding to Endothelin A receptor in MMQ cell homogenates; format: cell-free
T1 sequence (P26684 whole entry): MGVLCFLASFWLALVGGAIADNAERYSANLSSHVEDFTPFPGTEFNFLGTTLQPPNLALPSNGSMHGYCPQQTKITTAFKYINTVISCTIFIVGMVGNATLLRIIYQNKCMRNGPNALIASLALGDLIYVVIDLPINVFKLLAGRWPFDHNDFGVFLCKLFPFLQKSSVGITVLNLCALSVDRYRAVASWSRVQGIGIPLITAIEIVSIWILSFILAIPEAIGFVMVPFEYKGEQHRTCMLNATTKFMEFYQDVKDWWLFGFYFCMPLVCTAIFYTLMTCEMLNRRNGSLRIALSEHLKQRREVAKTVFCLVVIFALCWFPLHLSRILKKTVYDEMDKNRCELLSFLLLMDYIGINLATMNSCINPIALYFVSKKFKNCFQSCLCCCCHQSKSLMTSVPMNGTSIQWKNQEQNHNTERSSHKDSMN

[1] = target: T2, Endothelin receptor type B (Sus scrofa, UniProt P35463); test: Inhibitory activity was evaluated against ET- B Binding to Endothelin B receptor from porcine cerebellar membranes
T2 sequence (P35463 whole entry): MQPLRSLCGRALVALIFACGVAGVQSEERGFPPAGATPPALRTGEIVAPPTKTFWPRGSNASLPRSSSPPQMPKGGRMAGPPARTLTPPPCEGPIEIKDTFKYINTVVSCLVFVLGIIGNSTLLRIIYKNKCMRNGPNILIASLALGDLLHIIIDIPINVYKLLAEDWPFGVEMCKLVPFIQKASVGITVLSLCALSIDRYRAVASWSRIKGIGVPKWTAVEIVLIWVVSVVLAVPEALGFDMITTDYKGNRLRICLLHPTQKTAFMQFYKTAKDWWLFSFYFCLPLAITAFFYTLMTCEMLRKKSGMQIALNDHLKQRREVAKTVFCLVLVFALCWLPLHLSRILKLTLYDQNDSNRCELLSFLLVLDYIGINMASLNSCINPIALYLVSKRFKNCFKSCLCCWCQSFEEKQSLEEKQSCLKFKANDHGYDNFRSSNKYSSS

MMQ = test: Inhibitory activity was evaluated by measuring the PI hydrolysis in MMQ cell line; format: functional, cell-based, Rattus norvegicus
How it was run: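 MMQ cells (0.4 × 10⁶ cells/mL) labeled 16 h with 10 µCi/mL [³H]myoinositol in RPMI, PBS-washed, then held 60 min in buffer A with protease inhibitors and 10 mM LiCl. Compound pre-incubated 5 min, then 1 nM ET-1 challenge for 30 min at 37 °C, stopped with chloroform-methanol. Total inositol phosphates extracted and taken from the aqueous phase by AG1-X8 anion-exchange batch chromatography.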

Structure (SMILES)	IC50 (Endothelin-1 receptor) [nM]	IC50 [1] [nM]	IC50 (MMQ; Rattus norvegicus, MMQ) [nM]	IC50 (MMQ; mmq) [nM]
Cc1oc([C@@H](Cc2cn(C)c3ccccc23)NC(=O)[C@H](CC(C)C)NC(=O)Nc2ccccc2)nc1C(=O)O	16	30000	53	
Cc1[nH]c([C@@H](Cc2cn(C)c3ccccc23)NC(=O)[C@H](CC(C)C)NC(=O)NC2CCCCCC2)nc1C(=O)O	60	42000	87	
Cc1oc([C@@H](Cc2cn(C)c3ccccc23)NC(=O)[C@H](CC(C)C)NC(=O)N2CCOC23CCCCC3)nc1C(=O)O	5.7	35000	6.1	
Cc1[nH]c([C@@H](Cc2cn(C)c3ccccc23)NC(=O)[C@H](CC(C)C)NC(=O)NC2CC3CCC2C3)nc1C(=O)O (stereo in doubt; 14o)	29	8300		16
Cc1[nH]c([C@@H](Cc2cn(C)c3ccccc23)NC(=O)[C@H](CC(C)C)NC(=O)NC2CC3CCC2C3)nc1C(=O)O (stereo in doubt; 14p)	19	9500		36
